A selection: hits, their analogues and other compounds. The true share with any hit is near 4.9%.
STAT3 inh-1: inhibitors of IL-6 induced STAT3 signaling | U3A cells, IL-6 STAT3-luciferase reporter, luminescence; host cell line lacks STAT1 | inhibition, % at 5.5 µM | 0.89% of 190,000 active | AID 862;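 active = inhibition above the mean inhibition across all screened compounds plus 3 SD, cut at about 44% in these data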;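 note: 0% = DMSO only wells and 100% = 100 µM nifuroxazide control wells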
NF-kB neuron act: raises NF-kB expression in human neuronal cells; NF-kB reporter expression; hits give high values; fold change at 12.5 µM; 1.6% of 190,000 active; AID 1239; in the data active = fold change above about 3.3
APP 5'UTR act: APP 5'UTR luciferase reporter activation; SH-SY5Y APP 5'UTR luciferase reporter, luminescence; zero percent = DMSO vehicle wells; activation, % at 2 µM; 1% of 190,000 active; AID 1276;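 active = activation above a set limit, based on mean plus 3 SD of controls, cut at about 140% in these data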
STAT1 inh-1: reduces IFN-gamma driven STAT1 reporter signal; NIH 3T3 STAT1-luciferase reporter, luminescence; inhibition, % at 5.5 µM; 0.35% of 200,000 active; AID 920;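 active = inhibition above a set limit, the mean inhibition across all tested compounds plus 3 SD, cut at about 34% in these data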;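 note: 0% = IFN-gamma with DMSO and 100% = IFN-gamma with 300 µM nifuroxazide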
STAT3 act-1: increases IL-6 driven STAT3 reporter signal; U3A cells, IL-6 STAT3-luciferase reporter, luminescence; 100% = signal with IL-6 EC80 alone; activation (% of control), % at 5.6 µM; 0.91% of 190,000 active; AID 871;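 active = activation above the screen-wide mean of compound activation plus 3 SD, cut at about 130% in these data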;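 note: 0% = background luminescence of wells with medium and substrate only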
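Test system: STAT3-luciferase reporter U3A cells; Detection: reporter luminescence signal; Times: 1 h compound pre-exposure, 6 h IL-6 stimulation, 37 °C; Benchmarks: IL-6-only high control; Also added: IL-6 stimulus at 33 ng/mL final.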
STAT1 act-1: STAT1 signaling activation | 2.6% of 200,000 active | activation (% of control), % at 5.5 µM | NIH 3T3 STAT1-luciferase reporter, IFN-gamma, luminescence; 100% = IFN-gamma alone, no compound;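 active = activation above the screen-wide mean activation plus 3 SD, cut at about 130% in these data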;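 note: raw ratio to IFN-gamma control signal so 100% means no change and 0% no light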
STAT3 inh-2: STAT3 inhibition, confirmation assay; shares compounds with STAT3 inh-1; U3A cells, IL-6 STAT3 luciferase reporter, luminescence; cell line lacks STAT1; inhibition, % at 5.7 µM; 45% of 1,200 active; AID 1265;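 active = inhibition above the hit cutoff computed for the primary STAT3 screen, cut at about 44% in these data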;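 note: 0% = IL-6 plus DMSO and 100% = IL-6 plus nifuroxazide control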
NFkB inh STAT3ct: counter-screen for STAT3 inhibitors: NF-kappaB inhibition; AID 1308; 36% of 1,200 active; HEK293T NF-kB luciferase reporter, TNF-alpha induced; inhibition, % at 5.7 µM; shares compounds with STAT3 inh-1;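 active = inhibition above the mean of solvent-only control wells plus 3 SD, cutoff set per campaign, cut at about 13% in these data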;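 note: 0% = TNF-alpha with DMSO and 100% = TNF-alpha with MG high control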
STAT1 inh STAT3c: inhibits STAT1, counter-screen to STAT3 inhibitors. 27% of 1,200 active. NIH 3T3 STAT1-luciferase reporter, IFN-gamma induced, luminescence. shares compounds with STAT3 inh-1. inhibition, % at 5.7 µM;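 active = inhibition above the mean plus 3 SD of solvent-only control wells, limit set per screening run, cut at about 16% in these data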;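 note: 0% = DMSO with IFN-gamma and 100% = nifuroxazide control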
STAT3 act-2: STAT3 activation, confirmation assay; shares compounds with STAT3 act-1; U3A STAT3-luciferase reporter, IL-6 potentiation, luminescence; U3A cells lack STAT1; 100 means same as IL-6 alone; potentiation (% of control), % at 5.7 µM; 64% of 1,200 active; AID 1267;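 active = percent activation of the STAT3 luciferase reporter above a set limit taken from the earlier primary screen, cut at about 130% in these data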;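 note: 0% = background signal of medium plus substrate and 100% = median of IL-6 with DMSO wells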
NFkB act STAT3ct: counter-screen for STAT3 activators: NF-kappaB activation. human cells, NF-kappaB reporter activation. activation (% of control), % at 5.7 µM. 11% of 1,200 active. AID 1309. shares compounds with STAT3 act-1; in the data active = activation above about 120%;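 note: reporter induced by TNF-alpha stimulation; 100% = median of stimulated DMSO wells and 0% = no signal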
STAT1 act-2: activates STAT1, counter-screen to STAT3 activators; shares compounds with STAT3 act-1; 13% of 1,200 active; NIH 3T3 STAT1-luciferase reporter, IFN-gamma, luminescence; activation (% of control), % at 5.7 µM;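 active = activation above the solvent-only control well mean plus 3 SD, set per screening run, cut at about 120% in these data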;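 note: 100% = IFN-gamma with DMSO median signal so 100% means no change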
STAT1 inh-2: STAT1 inhibition, confirmation assay | shares compounds with STAT1 inh-1 | NIH 3T3 STAT1-luciferase reporter, IFN-gamma, luminescence | inhibition, % at 5.5 µM | 55% of 200 active | AID 1263;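 active = triplicate mean inhibition exceeding the hit cutoff computed for the primary STAT1 screen, cut at about 35% in these data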;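 note: 0% = DMSO with IFN-gamma and 100% = 300 µM nifuroxazide with IFN-gamma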
NFkB inh STAT1ct: inhibits NF-kappaB, counter-screen to STAT1 inhibitors; shares compounds with STAT1 inh-1; HEK293T NF-kB luciferase reporter, TNF-alpha induced, luminescence; inhibition, % at 5.7 µM; 30% of 200 active; AID 1303;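 active = inhibition above the mean of solvent-only control wells plus 3 SD of those wells, cut at about 15% in these data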;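 note: 0% = DMSO with TNF-alpha and 100% = MG-132 control with TNF-alpha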
STAT3 inh 2: counter-screen for STAT1 inhibitors: STAT3 inhibition | shares compounds with STAT1 inh-1 | 20% of 200 active | inhibition, % at 5.7 µM | U3A cells, IL-6 STAT3 luciferase reporter, luminescence; cells lacking STAT1;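 active = inhibition above the mean of solvent-only control wells plus 3 SD, set per campaign, cut at about 25% in these data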;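 note: 0% = IL-6 plus DMSO and 100% = IL-6 plus nifuroxazide control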
An asterisk follows results filed as active; / = no result given.

SMILES	STAT3 inh-1	NF-kB neuron act	APP 5'UTR act	STAT1 inh-1	STAT3 act-1	STAT1 act-1	STAT3 act-2	NFkB act STAT3ct	STAT1 act-2	others
C=CCn1c(O)c(/C=C2/C=CC=N2)c(=O)[nH]c1=O	2	0.64	7	-6	95	106	/	/	/
OC(c1cccc(Cl)c1)(c1cccc(Cl)c1)C1CN2CCC1CC2 (stereo not given)	-4	1.1	5	-19	108	116	/	/	/
CC1(C)CC(=O)C(C=NCCN2CCN(C(=O)Cc3ccc(F)cc3)CC2)=C(O)C1	0	1.1	-15	34*	104	67	/	/	/	STAT1 inh-2=0;NFkB inh STAT1ct=-4;STAT3 inh 2=-7
O=P(NCc1ccccc1)(Oc1ccccc1)Oc1ccccc1	-9	0.8	19	-4	104	104	/	/	/
Cc1ccc(-c2nc3ccccc3c(=O)n2-c2ccncc2)cc1	3	0.94	2	-13	99	111	/	/	/
CC(=O)c1cn(Cc2ccccc2C#N)c2ccccc12	66*	0.79	4	28	45	72	/	/	/	STAT3 inh-2=75*;NFkB inh STAT3ct=29*;STAT1 inh STAT3c=21*
CCn1c(O)c(C=NCc2cccs2)c(=O)[nH]c1=O	-8	0.86	14	0	110	100	/	/	/
CCC(CC)NCc1c[nH]c2ccccc12	-51	1.4	14	12	146*	87	163*	112	101
c1ccc2c(CN3CCCCCCC3)c[nH]c2c1	-56	1.1	0	16	153*	85	149*	102	85
CCC(=NCCc1c[nH]c2ccccc12)c1c(O)n(C)c(=O)n(C)c1=O	44*	0.51	12	8	65	92	/	/	/	STAT3 inh-2=47*;NFkB inh STAT3ct=3;STAT1 inh STAT3c=20*
c1ccc2c(CN3CCN(C4CCCCC4)CC3)c[nH]c2c1	-72	0.95	-6	16	166*	86	146*	101	89
Cc1cc(C)cc(N2C(=O)NC(=O)/C(=C\c3cccn3-c3ccccc3)C2=O)c1	-3	1.1	-13	21	106	81	/	/	/
O=c1c2ccccc2nc(-c2ccc(-c3ccccc3)cc2)n1-c1ccncc1	-36	0.9	24	-1	144*	100	134*	103	110
O=c1[nH]c(=O)n(Cc2ccccc2Cl)c(O)c1/C=C1/C=CC=N1	-43	1.7	-45	1	139*	99	124	106	102
CC12CCCCC1=NC(c1ccc(Br)cc1)N2O (stereo not given)	2	1.1	-5	-4	103	104	/	/	/
